Compound activity: PubChem, The Scripps Research Institute Molecular Screening Center
An excerpt weighted towards active compounds, which were near 1.9% of everything screened.
PLCg1 inh – inhibitors of human phospholipase C gamma1; P19174; purified PLC-gamma1, fluorogenic substrate, fluorescence; inhibition, % at 12.2 µM; actives 0.84% (n = 370,000); in the data active = inhibition above about 9.5%
PLCb3 inh – PLC-beta3 (human) inhibition, primary screen; actives 0.18% (n = 370,000); AID 720704; Q01970; Purified PLC-beta3, fluorogenic substrate, fluorescence; inhibition, % at 12.2 µM;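 note: 0% = median of compound wells on plate and 100% = full blocker control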
Tb MetRS inh – Trypanosoma brucei MetRS inhibition. AID 624268. inhibition, % at 11.9 µM. purified T. brucei MetRS, ATP depletion, Kinase-Glo luminescence. actives 0.4% (n = 360,000);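 active = inhibition above a per-plate cutoff of the control wells' mean inhibition plus 3 SD, cut at about 5.5% in these data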;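 note: 0% = DMSO wells median and 100% = median of wells with control inhibitor compound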
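Measured by: Kinase-Glo luciferase luminescence reporting remaining unconsumed ATP. Material: purified T. brucei MetRS enzyme. Doses: 11.9 µM compound single dose, 0.9% DMSO. Medium: HEPES buffer containing pyrophosphatase, BSA, spermine, DTT. Times: 15 min preincubation, 2 h reaction, all 25 °C. Reagent: methionine, ATP and bulk E. coli tRNA.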
HGIII-sPLA2 inh – Blocks human group III sPLA2 activity; Q9NZ20; QFRET BODIPY PC-A2 liposome hydrolysis, fluorescence; inhibition, % at 12.2 µM; actives 0.56% (n = 370,000);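 active = inhibition above mean plus 3 SD of compounds lying within the high and low control bounds, cut at about 19% in these data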;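 note: 0% = median of test compound wells and 100% = no enzyme DMSO wells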
Target sequence (Q9NZ20 whole entry, looked up): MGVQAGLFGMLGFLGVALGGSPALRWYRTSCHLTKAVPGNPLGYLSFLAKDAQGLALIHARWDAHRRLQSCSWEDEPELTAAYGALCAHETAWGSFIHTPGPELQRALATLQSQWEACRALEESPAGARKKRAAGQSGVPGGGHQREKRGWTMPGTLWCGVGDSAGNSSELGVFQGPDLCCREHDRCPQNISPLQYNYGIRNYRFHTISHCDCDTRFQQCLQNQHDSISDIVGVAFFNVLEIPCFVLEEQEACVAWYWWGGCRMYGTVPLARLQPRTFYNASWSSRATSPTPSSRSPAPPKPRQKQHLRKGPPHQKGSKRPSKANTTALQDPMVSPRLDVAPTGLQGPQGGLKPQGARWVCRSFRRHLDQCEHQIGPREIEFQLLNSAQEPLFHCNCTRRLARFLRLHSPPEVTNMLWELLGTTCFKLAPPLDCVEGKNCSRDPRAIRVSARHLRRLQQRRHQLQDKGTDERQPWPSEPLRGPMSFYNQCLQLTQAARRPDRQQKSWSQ
PLCgamma1 ctr – PLC-gamma1 inhibition, counter-screen for PLC-beta3 hits | shares compounds with PLCg1 inh | purified PLC-gamma1, fluorogenic substrate, fluorescence | inhibition, % at 12.3 µM | actives 3.1% (n = 3,300) | AID 743258; in the data active = inhibition above about 9.5%
PLCb3 confirm – human PLC-beta3 inhibition, confirmation | shares compounds with PLCg1 inh | actives 1% (n = 3,300) | AID 743261 | purified PLC-beta3, fluorogenic substrate fluorescence | inhibition, % at 12.3 µM
* hit, by the source's call. Cut-off read from the data, not from the text of the source, unless noted: active = inhibition above about 11%; inactive = the rest.

How did Cc1c(NC(=S)N/N=C/C=C/c2ccc([N+](=O)[O-])cc2)c(=O)n(-c2ccccc2)n1C do in these assays?
PLCg1 inh: 12*; PLCb3 inh: 4; Tb MetRS inh: 0; HGIII-sPLA2 inh: -1; PLCgamma1 ctr: 11*; PLCb3 confirm: 5

What do the screens show for `COc1ccc(-c2c(C(=O)c3ccc(Br)cc3)[nH]c(N)c2C(=O)NCCc2c[nH]c3ccccc23)cc1OC`?
PLCg1 inh: -10; PLCb3 inh: -8; HGIII-sPLA2 inh: -47

What do the screens show for `O=S(=O)(c1ccccc1)c1ccccc1/C=N\O`?
PLCg1 inh: 11*; PLCb3 inh: 1; Tb MetRS inh: -2; HGIII-sPLA2 inh: -5; PLCgamma1 ctr: -4; PLCb3 confirm: -5

How did COc1ccc(C(=O)Nc2ccccc2C(=O)N2CCOCC2)cc1OC do in these assays?
PLCg1 inh: 9.8*; PLCb3 inh: 7; Tb MetRS inh: 0; HGIII-sPLA2 inh: 15; PLCgamma1 ctr: -6; PLCb3 confirm: -1

Results for CCOc1ccc(C(=O)NC(=S)Nc2ccccc2N2CCOCC2)cc1Br ?
PLCg1 inh: 9.9*; PLCb3 inh: 1; Tb MetRS inh: 0; HGIII-sPLA2 inh: 17; PLCgamma1 ctr: 2; PLCb3 confirm: 3

How did OCC1SC(O)C(O)C(O)C1O (stereo not given) do in these assays?
PLCg1 inh: 3; PLCb3 inh: 6; HGIII-sPLA2 inh: -1

Results for CC(=O)Nc1ccc(S(=O)(=O)c2ccc(C)cc2)cc1 ?
PLCg1 inh: 10*; PLCb3 inh: -5; Tb MetRS inh: 0; HGIII-sPLA2 inh: 2; PLCgamma1 ctr: -7; PLCb3 confirm: -4

How did CCC(C)NC(=O)CSc1nc2c(sc3ccccc32)c(=O)n1CCCN1CCOCC1 (stereo not given) do in these assays?
PLCg1 inh: 9.9*; PLCb3 inh: 3; Tb MetRS inh: 0; HGIII-sPLA2 inh: 8; PLCgamma1 ctr: -3; PLCb3 confirm: 0

Results for O=C(NC1CCCCCCC1)C1CCN(S(=O)(=O)N2CCCC2)CC1 ?
PLCg1 inh: 11*; PLCb3 inh: 3; Tb MetRS inh: 0; HGIII-sPLA2 inh: 2; PLCgamma1 ctr: -6; PLCb3 confirm: -6

How did O=C(COC(=O)c1ccccc1[N+](=O)[O-])Nc1cc(S(=O)(=O)N2CCOCC2)ccc1N1CCCC1 do in these assays?
PLCg1 inh: 12*; PLCb3 inh: -6; Tb MetRS inh: 0; HGIII-sPLA2 inh: -12; PLCgamma1 ctr: 2; PLCb3 confirm: 3

What do the screens show for `Cc1cccnc1NC(=S)NCCc1ccccc1`?
PLCg1 inh: 3; PLCb3 inh: -7; Tb MetRS inh: 0; HGIII-sPLA2 inh: 16

What do the screens show for `CC(=O)c1cc(-c2ccccc2-c2ccccc2)c(=O)n2c1CCC2`?
PLCg1 inh: -3; PLCb3 inh: -4; HGIII-sPLA2 inh: 6

What do the screens show for `C[C@@H]1CN([C@@H](C)CO)C(=O)CCCn2cc(nn2)CO[C@H]1CN(C)C(=O)Nc1ccc2c(c1)OCCO2`?
PLCg1 inh: -1; PLCb3 inh: 0; HGIII-sPLA2 inh: -3

What do the screens show for `O=C(NC(=S)Nc1cccc(Cl)c1N1CCOCC1)c1cccs1`?
PLCg1 inh: 9.9*; PLCb3 inh: -2; Tb MetRS inh: -1; HGIII-sPLA2 inh: 2; PLCgamma1 ctr: 1; PLCb3 confirm: 1

Results for COc1ccccc1/C=C(/C(=O)OCC(=O)NCc1ccccc1)c1ccccc1 ?
PLCg1 inh: 13*; PLCb3 inh: 12*; Tb MetRS inh: 0; HGIII-sPLA2 inh: -3; PLCgamma1 ctr: -1; PLCb3 confirm: -2

Results for c1ccc(-c2nnc(SCc3nc4ccccc4[nH]3)n2Cc2ccco2)cc1 ?
PLCg1 inh: -27; PLCb3 inh: -33; Tb MetRS inh: 3; HGIII-sPLA2 inh: -1

How did CCn1c(SCC(=O)c2ccc(-c3ccccc3)cc2)nnc1-c1ccccc1OC do in these assays?
PLCg1 inh: 1; PLCb3 inh: -5; HGIII-sPLA2 inh: -58

How did O=C(Nc1ccc(N2CCOCC2)cc1)c1cc(-n2cnnc2)ccc1Cl do in these assays?
PLCg1 inh: -3; PLCb3 inh: -5; Tb MetRS inh: 0; HGIII-sPLA2 inh: 4

What do the screens show for `O=C(NC1=NCCS1)C12CC3CC(CC(C3)C1)C2`?
PLCg1 inh: 6; PLCb3 inh: 11*; Tb MetRS inh: 0; HGIII-sPLA2 inh: 7; PLCgamma1 ctr: -4; PLCb3 confirm: -2
